Data: PMC8867604 (European journal of pharmacology, 2020)
Read-outs that look alike come from different tables or passages of the source. Residues, ends and D or L forms follow the SMILES beside them. *: point of attachment. Cbz = O=C(OCc1ccccc1)*; OtBu = CC(C)(C)O*

How the values were obtained:
Format in all cases: cell-based, human
NF-κB [1] = assay: NF-κB luciferase reporter assay, antagonists with TNFα stimulation; conditions: for effect on NF-κB pathway activity: at low micromolar concentrations; for effect on NF-κB pathway activity / effect on NF-κB expression / mode of action on NF-κB signaling: TNFα stimulated, 24 h; for EC50: Homo sapiens, HEK293, 24 h, read-out: EC50 (NF-kB reporter)
HEK293 cells = conditions: for IC50: Homo sapiens, HEK293, 24 h, read-out: IC50 (cell viability)
NF-κB [2] = assay: NF-κB luciferase reporter assay, agonists without TNFα; conditions: HEK293 reporter cells, no TNFα, 24 h
How it was run: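 HEK293 stable NF-κB GFP-luciferase reporter line grown in DMEM with 10% FBS and 1% pen/strep at 37°C, 5% CO2. Seeded 1x10^4/well (96-well) or 1x10^3/well (384-well) 12 h before dosing across a concentration range in fresh medium, with vehicle-only controls. Incubated 24 h, then luminescence read. Drug/vehicle luminescence ratio plotted against log10 concentration to derive EC50. Triplicate or quadruplicate doses, ≥3 experiments.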

MAF1329 ependymoma cells = system: MAF1329 ependymoma cells
[3] = at low or mid-range micromolar concentrations
[4] = at low micromolar concentrations

CC[C@H](C)[C@H](NC(=O)OCc1ccccc1)C(=O)N[C@@H](CCC(=O)OC(C)(C)C)C(=O)N[C@@H](C)C(=O)N[C@H](C=O)CC(C)C [PSI] (Cbz-IE(OtBu)AL-aldehyde)
effect on NF-κB pathway activity (NF-κB [1]): act as agonists and increased pathway activity | effect on cell viability (HEK293 cells): without effecting cell viability

C=C(C)[C@@H]1CC[C@]2(C(=O)O)CC[C@]3(C)[C@H](CC[C@@H]4[C@@]5(C)CC[C@H](O)C(C)(C)[C@@H]5CC[C@]43C)[C@@H]12 [betulinic acid, Betulinic acid]
concentration at which NF-κB agonist activity was seen (NF-κB [2]): 100,000 nM

CCNC(=O)[C@H]1O[C@@H](n2cnc3c(N)nc(NCCc4ccc(CCC(=O)O)cc4)nc32)[C@H](O)[C@@H]1O [CGS 21680]
NF-κB agonist effect (NF-κB [2]): no effect

Br.Cc1cc2nc(NCCCO)n(CC(=O)c3cc(C(C)(C)C)c(O)c(C(C)(C)C)c3)c2cc1C [CID 2858522]
effect on NF-κB expression (NF-κB [1]; [3]): agonistic effect | cytotoxic effect (HEK293 cells): no cytotoxic effect

Cc1ccc(S(=O)(=O)/C=C/C#N)cc1 [BAY 11–7082]
effect on NF-κB expression (NF-κB [1]; [3]): agonistic effect | cytotoxic effect (HEK293 cells): no cytotoxic effect

C[C@]1(CO)CN(c2cc(C(=O)Nc3ccc4c(c3)-c3c(c(C(N)=O)nn3-c3ccc(F)cc3)CC4)c(Cl)cn2)C[C@@]1(C)CO [PF-184]
mode of action on NF-κB signaling (NF-κB [1]; HEK-293 reporter cells): work antagonistically | effect on cell viability (HEK293 cells): did not result in a decrease of cell viability

O=C(Nc1cc(C(F)(F)F)cc(C(F)(F)F)c1)c1cc(Cl)ccc1O [IMD 0354]
mode of action on NF-κB signaling (NF-κB [1]; HEK-293 reporter cells): work antagonistically | EC50 (NF-κB [1]): 292 nM | IC50 (HEK293 cells): 1.56 µM | effect on cell viability (HEK293 cells; at low concentrations): did not result in a decrease of cell viability

O=c1cc(-c2ccc(O)c(O)c2)oc2cc(O)cc(O)c12 [Luteolin]
effect on NF-κB expression (NF-κB [1]; HEK-293 reporter cells): no specific effect | EC50 (NF-κB [1]): 35000 nM | IC50 (HEK293 cells): > 100 µM

COc1cc(O)cc(O)c1C(=O)/C=C/c1ccccc1 [Cardamonin]
effect on NF-κB pathway activity (NF-κB [1]): act as agonists and increased pathway activity | effect on cell viability (HEK293 cells; [4]): without effecting cell viability | change in cell viability of MAF1329 (MAF1329 ependymoma cells; C11orf95-RELA fusion positive ependymoma cell culture): no change in cell viability

CC(C)(C)c1ccc(S(=O)(=O)/C=C/C#N)cc1 [BAY 11–7085]
effect on NF-κB expression (NF-κB [1]; [3]): agonistic effect | cytotoxic effect (HEK293 cells): no cytotoxic effect

NC(=O)Nc1sc(-c2ccc(F)cc2)cc1C(N)=O [TCPA-1, 2-[(Aminocarbonyl)amino]-5-(4-fluorophenyl)-3-thiophenecarboxamide]
EC50 (NF-κB [1]): < 1 nM | effect on cell viability (HEK293 cells; at low concentrations): did not result in a decrease of cell viability

CC1=C(O)C(=O)C=C2C1=CC=C1[C@@]2(C)CC[C@@]2(C)[C@@H]3C[C@](C)(C(=O)O)CC[C@]3(C)CC[C@]12C [Celastrol]
EC50 (NF-κB [1]): 82 nM | effect on NF-κB pathway activity (NF-κB [1]): act as agonists and increased pathway activity | IC50 (HEK293 cells): 0.475 µM | effect on cell viability (HEK293 cells; [4]): without effecting cell viability | IC50 (MAF1329 ependymoma cells; Homo sapiens, read-out: IC50 (cell viability of MAF1329)): 1700 nM

O=C(c1ccc(Nc2nccc(-c3cc4ccccc4s3)n2)cc1)N1CCC(N2CCCC2)CC1 [IKK-16]
effect on NF-κB expression (NF-κB [1]; HEK-293 reporter cells): no specific effect | effect on cell viability (HEK293 cells): no specific effect

CC(=O)O[C@@]12C[C@@H](C)[C@@]3(O)[C@@H](C=C(CO)C[C@]4(O)C(=O)C(C)=C[C@@H]34)[C@@H]1C2(C)C [Prostratin]
concentration at which NF-κB agonist activity was seen (NF-κB [2]): 1000 nM

CS(=O)(=O)N1CCN(Cc2cc3nc(-c4cccc5[nH]ncc45)nc(N4CCOCC4)c3s2)CC1 [Pictalisib, 2-(1 H -Indazol-4-yl)-6-(4-methanesulfonyl-piperazin-1-ylmethyl)-4-morpholin-4-yl-thieno[3,2-d]pyrimidine]
EC50 (NF-κB [1]): 4270 nM | IC50 (HEK293 cells): 7.47 µM

[O-][S+](c1ccccc1)c1ccc2nnnn2n1 (stereo not drawn) [Ro106–9920]
effect on cell viability (HEK293 cells): did not result in a decrease of cell viability

Oc1cc(O)cc(/C=C/c2ccc(O)c(O)c2)c1 [Piceatannol]
EC50 (NF-κB [1]): > 100000 nM | effect on NF-κB expression (NF-κB [1]; [3]): agonistic effect | cytotoxic effect (HEK293 cells): no cytotoxic effect | IC50 (HEK293 cells): > 100 µM
